# proCasp7 act – counter-screen for procaspase-3 activators: activators of human procaspase-7; recombinant procaspase-7, Ac-DEVD-pNA absorbance 405 nm; D23A/D198A/D206A triple mutant, cannot self-cleave; scale: DMSO 0, 5 µM enzyme 100; activation, % at 8.5 µM; hit rate 0.093% among 330,000; AID 463210;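 active means percent activation above the screen-wide mean plus 3 SD, cut at about 25% in these data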
# Target sequence (P55210 whole entry D23A/D198A/D206A): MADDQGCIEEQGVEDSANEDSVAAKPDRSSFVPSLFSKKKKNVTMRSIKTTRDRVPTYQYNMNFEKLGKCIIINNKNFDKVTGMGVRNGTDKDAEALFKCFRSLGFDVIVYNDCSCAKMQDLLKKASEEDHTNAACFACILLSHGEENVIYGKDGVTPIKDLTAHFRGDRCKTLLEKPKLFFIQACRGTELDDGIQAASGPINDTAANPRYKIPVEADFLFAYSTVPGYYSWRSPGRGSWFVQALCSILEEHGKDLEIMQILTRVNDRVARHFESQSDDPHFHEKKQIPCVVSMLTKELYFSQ
#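 Assay system – Uncleavable procaspase-7 mutant enzyme · Quantity – 2 µM procaspase-7 mutant as dispensed · Times – 1 h preincubation, 2 h reaction · Dosing – single nominal 8.5 µM compound dose, 0.8% DMSO final · Buffer or medium – Zinc-free 50 mM HEPES buffer, pH 7.4, with NaCl and Triton X-100 · Detection – Epi-absorbance of released pNA at 405 nm, two timepoints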
# Neddyl block – cullin neddylation inhibition; P61081+Q13564; TR-FRET cullin neddylation, biochemical; inhibition, % at 25 µM; hit rate 0.58% among 360,000; AID 651699; in the data active means inhibition above about 36%
# GAA850 FXN act – activators of GAA850 frataxin (FXN) promoter. HEK293 lucGAA850 FXN promoter luciferase reporter, 24 h; percent of 10 µM SAHA response. activation, % at 6 µM. hit rate 0.56% among 360,000. AID 540364;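 active means activation above the average of all compounds screened plus 3 SD, cutoff fixed separately per campaign, cut at about 7.5% in these data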;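 further: 0% = DMSO wells and 100% = 10 µM SAHA wells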
# Calb FLC – C. albicans growth modulation with fluconazole | C. albicans CaCi-2 + fluconazole, Alamar Blue growth, 48 h | growth inhibition, % (no concentration beside the values) | hit rate 0.57% among 300,000;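 active means growth inhibition above about 58% in most replicates, limit read from the data, passing the limit was not always enough; inconclusive means exactly half the replicates above a set limit; inactive means most replicates below a set limit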;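 further: all wells also contain fluconazole at 8 µg/ml as a sub-toxic cotreatment; 0% = median of DMSO wells and 100% = median of geldanamycin control wells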
# procasp3 activ – procaspase-3 (human) activation; P42574; recombinant procaspase-3 D3A, Ac-DEVD-pNA absorbance 405 nm; activation, % at 8.5 µM; hit rate 0.11% among 330,000;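 active means activation above the mean of all tested compounds plus 3 SD, cut at about 21% in these data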;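 further: 0% = DMSO alone and 100% = DMSO wells spiked with extra 5 µM PC-3 D3A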
# Target sequence (P42574 whole entry D9A/D28A/D175A): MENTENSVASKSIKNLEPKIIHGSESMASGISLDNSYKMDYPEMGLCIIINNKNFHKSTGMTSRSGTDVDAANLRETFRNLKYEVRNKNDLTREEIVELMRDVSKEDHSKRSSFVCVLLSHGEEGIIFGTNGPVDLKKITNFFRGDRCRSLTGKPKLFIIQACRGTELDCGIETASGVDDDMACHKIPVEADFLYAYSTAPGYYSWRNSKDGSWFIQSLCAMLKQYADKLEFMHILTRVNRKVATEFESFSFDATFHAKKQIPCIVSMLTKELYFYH
#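 Assay system – Procaspase-3 D3A mutant, all three cleavage aspartates alanine · Controls – DMSO-only low control, 5 µM PC-3 D3A high control · Schedule – 1 h compound preincubation, 2 h substrate hydrolysis at 25 °C · Signal – 405 nm absorbance of p-nitroaniline, reads at 0 and 120 min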
# HIF act – HIF pathway transcriptional activation | U2OS HRE-luciferase reporter, luminescence; normalized: DMSO 0%, desferrioxamine 100% | activation, % at 7.5 µM (by protocol) | hit rate 0.32% among 300,000 | AID 1910;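 active means mean activation of at least 10% of the iron chelator positive control signal, with at least half of replicates also reaching 10%; inconclusive means mean and replicate majority disagree about reaching 10%; inactive means mean and most replicates under 10%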
# * hit, by the source's call; ? = inconclusive; . = no result shown. Shown are actives, neighbours in structure and some others; about 1.9% of the full set was active somewhere.
SMILES,proCasp7 act,Neddyl block,GAA850 FXN act,Calb FLC,procasp3 activ,HIF act
CSc1ccccc1NC(=S)NCc1ccc(Cl)cc1,-5.7,-7.0,2.8,-2.7,0.8,2.8
O=c1c2cc(Br)ccc2nc(-c2ccc([N+](=O)[O-])cc2)n1O,5.0,-26.6,1.6,109.7*,-1.2,-0.1
COc1ccc(/C=C2\SC(=O)N(CC(=O)NNC(=O)c3ccccc3O)C2=O)cc1OC,1.0,32.4,0.6,104.8*,5.4,-0.2
Cc1ccc(NCc2ccc(O)c3ncccc23)cc1C,-21.0,20.1,-0.8,64.8*,-17.9,0.4
O=C(O)c1cc(-c2ccc(/C=C3\NC(=O)N(c4ccc(Cl)cc4)C3=O)o2)ccc1Cl,-1.8,64.7*,2.1,-18.3,-7.6,-0.1
COc1cc(-c2c(C#N)c(N)nc3c2CCCC3)ccc1O,-4.4,8.8,0.3,11.2,-5.0,-0.3
O=Cc1ccc(F)c([B-](F)(F)F)c1,.,-8.6,1.0,.,.,.
O=C(CN1CCOCC1)N1CCOCC1,.,0.4,-0.2,.,.,.
Fc1ccc(F)c(C2=NNC(=Nc3ccccc3F)SC2)c1,-13.2,8.3,5.0,1.0,-6.2,2.1
CCn1c(=N)c(S(=O)(=O)c2ccccc2)cc2c(=O)n3ccccc3nc21,-28.1,.,3.0,0.0,-25.7,0.1
CC(C)S(=O)(=O)C1=NSC2=NC(=O)/C(=C\c3ccc(-c4ccccc4)o3)C(=N)N21,1.7,41.5*,1.8,14.5,-21.7,-0.5
COc1ccc(OC)c(-c2cc(C(=O)Nc3c(C)nn(Cc4ccc(Cl)cc4)c3C)no2)c1,0.1,34.0,2.9,15.4,7.6,-0.6
Cc1cccc(N2NC(=O)/C(=C/c3ccc(-c4ccc(Cl)c(C(=O)O)c4)o3)C2=O)c1,.,14.1,-0.3,102.7*,.,0.4
CC(C(=O)Nc1ccc2nccnc2c1)N1C(=O)C2C3C=CC(C3)C2C1=O (stereo not drawn),1.5,54.3*,-0.2,0.5,6.3,-0.5
O=C1CN2C(=Nc3ccc(Cl)cc3C2c2ccccc2)CN1 (stereo not drawn),-3.3,-4.7,1.6,87.5*,10.2,0.2
O=C(CN1C(=O)COc2ccccc21)NCCCN1CCc2ccccc2C1,-7.0,-1.7,-1.2,101.2*,-3.4,0.1
C=CCn1c(O)c(N=NC(=S)Nc2ccc(OC)cc2)c2ccccc21,-2.7,-33.3,-1.9,108.2*,9.6,-0.9
O=C(C1CCCN(S(=O)(=O)c2ccc(F)cc2)C1)N1CCCCCC1 (stereo not drawn),4.7,10.1,2.7,-0.4,2.4,1.8
C/C(=N\Nc1ccc(Cl)c(C(=O)O)c1)c1ccccn1,2.9,-4.6,2.9,-3.6,-4.0,-0.1
COc1ccc(O)c(/C=N/NC(=O)c2ccc(CSc3nc(C)cc(C)n3)cc2)c1,-3.6,10.7,-2.0,118.8*,2.1,29.0*
CCNC(=S)NNC(=O)c1nn(C)c(C)c1Cl,-1.1,7.3,6.4,119.2*,-0.3,0.9
Cc1ccc2nc(/C(C#N)=C\c3ccc(N4CCOCC4)o3)[nH]c2c1,4.2,34.6,2.7,8.9,-6.4,3.4
O=C1c2cccc3c([N+](=O)[O-])ccc(c23)C(=O)N1c1ccc(Cl)cn1,-7.5,50.3*,-5.8,0.7,-4.4,-3.3
NS(=O)(=O)c1ccc(N=Nc2ccc(O)c3ncccc23)cc1,-6.0,-68.2,-2.7,79.2*,-13.0,-0.2
COc1ccc(Cl)cc1C(Nc1cccnc1)c1ccc2cccnc2c1O (stereo not drawn),-8.5,11.4,-2.9,101.8*,2.3,8.4
SMILES,proCasp7 act,Neddyl block,GAA850 FXN act,Calb FLC,procasp3 activ,HIF act
O=C1NC[C@H](CCCCN2C[C@@H](Cc3ccccc3)N(CC3CCCCC3)C(=O)C2=O)N(CCC2CCCCC2)C1=O,.,0.4,.,.,.,.
CCOC(=O)N(C)c1c(CC)nc2c(OCc3cc(Cl)cc(Cl)c3)cccn12,.,8.7,-1.8,.,.,.
COc1ccc(OC)c(/C=C2\SC(=S)N(NS(=O)(=O)c3ccc(C)cc3)C2=O)c1,13.8,-9.7,2.1,88.7*,6.9,-0.8
CCOC(=O)c1c(-c2ccccc2)oc2cc(CN(C)C)c(O)c(CN(C)C)c12,1.4,9.1,-0.6,-3.2,4.3,12.2*
Cc1c(OC(C)C(=O)NCCN2CCOCC2)ccc2c3c(c(=O)oc12)CCCC3 (stereo not drawn),5.4,41.2*,0.2,-1.0,0.1,-0.1
C/C(CC(=O)Nc1cc(Cl)ccc1C)=N\NC(N)=O,-0.3,5.2,0.5,9.0,6.9,1.0
C[C@H](NC(=O)c1ccc(Br)cc1)C(=O)NCc1ccc(S(N)(=O)=O)cc1,-5.9,11.8,1.4,-18.5,0.3,0.0
Cc1ccc(NS(=O)(=O)N2CCCCC2)cc1,.,4.3,0.4,.,.,.
O=C(Nc1scc(-c2ccc(F)cc2)c1C(=O)O)c1ccco1,-2.9,22.2,0.7,1.3,-1.4,0.5
CCN(CC)C(=O)C1=C(C)N(CCC2=CCCCC2)C(=O)C(CC(=O)NCCN2CCOCC2)C1 (stereo not drawn),.,3.7,1.0,.,.,.
Cc1cc(Cl)ccc1NNC(=O)c1c(C)noc1C,-17.1,0.8,-0.3,81.6*,-23.4,-0.4
Cc1ncc(C[n+]2csc(CCOC(=O)CC34CC5CC(CC(C5)C3)C4)c2C)c(N)n1,-3.2,-5.2,1.0,-7.2,4.2,0.5
CCOC(=O)C1CCN(c2cc(C)nc3cc(-c4cccc(F)c4)nn23)CC1,30.6*,.,-3.2,.,26.1*,-0.1
COC(=O)[C@@H]1[C@H](CCc2ccccc2)NC(=O)N(Cc2ccccc2)[C@@H]1C,4.6,-10.5,-0.3,-5.5,-4.6,-1.1
c1ccc(-c2csc(-c3cccnc3)n2)cc1,1.8,-64.8,2.3,-12.3,-6.7,3.1
Cc1c(Cc2ccccc2)c(=O)oc2c(CN(C)C)c(O)c(Cl)cc12,1.6,11.6,1.0,?,-1.9,0.7
CCOc1cc(/C=C/c2nc3ccccc3s2)ccc1OCC(=O)N1CCOCC1,7.0,47.6*,0.6,31.4,-0.8,0.7
Cc1ccc(C(=O)N[C@H](C(=O)Nc2ccc(N3CCOCC3)cc2)C(C)C)cc1,.,5.2,0.8,.,.,.
Cc1cccc(-c2nc3ccccc3c(=O)n2NC(=O)/C=C/c2ccc([N+](=O)[O-])cc2)c1,-2.0,-18.0,1.4,116.6*,-0.9,0.0
O=C(Cn1cnc([N+](=O)[O-])n1)N/N=C/c1cc(Cl)ccc1O,-0.7,-18.4,-4.5,21.2,16.4,15.2*
O=C(O)c1ccc(-c2ccc(-c3ccccc3)cc2)s1,0.2,51.2*,1.6,9.5,4.8,-4.5
C=CCOC(=O)Nc1nc(CCNC(=O)OC(C)(C)C)c(C(=O)OC)s1,.,-5.3,.,.,.,.
CCNC(=S)NNC(=O)c1c(Cl)c(C)nn1C,1.2,4.3,0.3,-3.8,5.6,0.0
Cc1ccccc1NS(=O)(=O)c1cc(OCC(N)=O)c(C)cc1Cl,2.4,4.3,0.9,118.2*,0.1,-0.3
O=C1c2cccc3c([N+](=O)[O-])ccc(c23)C(=O)N1c1nccs1,-4.4,54.6*,-4.7,26.3,0.7,-3.2
